For data set [1], the species on record is Homo sapiens. Kind of data set: Selectivity ratio of IC50 for human recombinant N-terminal His-tagged and enterokinase cleavage site-fused KLK1 (19 to 262 residues) expressed in baculovirus infected Sf9 insect cells to IC50 for human recombinant 6His-Q-FLAG-tagged KLK5 expressed in baculovirus infected Sf9 insect cells.
Data set [2] addresses T1, Suppressor of tumorigenicity 14 protein (Homo sapiens, UniProt Q9Y5Y6).
T1 sequence (Q9Y5Y6 whole entry): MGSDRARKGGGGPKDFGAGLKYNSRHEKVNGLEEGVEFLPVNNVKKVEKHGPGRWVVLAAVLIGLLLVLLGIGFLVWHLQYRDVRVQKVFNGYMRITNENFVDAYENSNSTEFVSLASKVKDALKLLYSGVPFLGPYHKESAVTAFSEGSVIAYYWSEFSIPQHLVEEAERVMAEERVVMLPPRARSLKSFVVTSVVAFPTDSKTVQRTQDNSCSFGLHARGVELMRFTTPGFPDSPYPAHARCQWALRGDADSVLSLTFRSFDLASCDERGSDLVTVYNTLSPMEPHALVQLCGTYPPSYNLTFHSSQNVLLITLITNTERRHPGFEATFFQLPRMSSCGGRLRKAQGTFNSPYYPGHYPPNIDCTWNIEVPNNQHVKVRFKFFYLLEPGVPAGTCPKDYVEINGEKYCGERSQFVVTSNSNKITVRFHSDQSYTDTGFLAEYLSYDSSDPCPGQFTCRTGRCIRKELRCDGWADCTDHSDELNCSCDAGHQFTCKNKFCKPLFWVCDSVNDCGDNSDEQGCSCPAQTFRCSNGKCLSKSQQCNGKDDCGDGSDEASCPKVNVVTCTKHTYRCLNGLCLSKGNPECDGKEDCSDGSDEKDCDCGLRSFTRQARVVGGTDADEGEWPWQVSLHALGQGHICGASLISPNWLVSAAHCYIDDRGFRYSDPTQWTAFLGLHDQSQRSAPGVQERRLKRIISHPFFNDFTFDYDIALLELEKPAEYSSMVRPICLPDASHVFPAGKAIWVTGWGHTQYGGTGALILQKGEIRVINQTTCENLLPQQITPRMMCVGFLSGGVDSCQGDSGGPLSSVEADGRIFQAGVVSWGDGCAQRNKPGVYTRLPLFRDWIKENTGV
Kind of data set: Inhibition of recombinant human N-terminal Met and 6-His-tagged matriptase (G596 to V855 residues) expressed in Escherichia coli using Boc-QAR-AMC as substrate incubated for 40 mins by FLINT assay.

In a further data set the target is Coagulation factor X (Homo sapiens, UniProt P00742). Briefly: Inhibition of recombinant human C-terminal 10-His-tagged factor Xa (L24 to K488 residues) expressed in baculovirus infected Sf21 insect cells using Mca-RPKPVE-Nval-WRK(Dnp)-NH2 as substrate incubated for 40 mins by FLINT assay.
Data set [3] addresses T2, Kallikrein-5 (Homo sapiens, UniProt Q9Y337).
T2 sequence (Q9Y337 whole entry): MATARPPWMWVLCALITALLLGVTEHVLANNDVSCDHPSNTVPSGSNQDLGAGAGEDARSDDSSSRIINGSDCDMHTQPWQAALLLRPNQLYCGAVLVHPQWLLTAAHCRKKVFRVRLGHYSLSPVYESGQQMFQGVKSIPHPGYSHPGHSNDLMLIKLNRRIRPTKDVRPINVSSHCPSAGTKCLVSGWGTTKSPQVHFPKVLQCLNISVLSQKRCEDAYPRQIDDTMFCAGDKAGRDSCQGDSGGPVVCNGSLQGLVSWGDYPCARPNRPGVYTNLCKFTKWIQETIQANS
Kind of data set: Inhibition of human recombinant 6His-Q-FLAG-tagged KLK5 expressed in baculovirus infected Sf9 insect cells using (Tos-Gly-Pro-Arg)2[R110].2TFA as substrate measured at 30 secs interval for 5 mins using 1 x 10'10M enzyme by FLINT assay.

The target in another data set is Kallikrein-7 (Homo sapiens, UniProt P49862). Kind of data set: Inhibition of recombinant human C-terminal 10-His-tagged KLK7 (Glu23 to His252 residues) expressed in mouse NS0 cells using 5-FAM-E-A-L-Y-L-V-S-G-C(5-TAMRA) as substrate incubated for 40 mins by FLINT assay.
For another data set, the target named is T3, Kallikrein-8 (Homo sapiens, UniProt O60259).
T3 sequence (O60259 whole entry): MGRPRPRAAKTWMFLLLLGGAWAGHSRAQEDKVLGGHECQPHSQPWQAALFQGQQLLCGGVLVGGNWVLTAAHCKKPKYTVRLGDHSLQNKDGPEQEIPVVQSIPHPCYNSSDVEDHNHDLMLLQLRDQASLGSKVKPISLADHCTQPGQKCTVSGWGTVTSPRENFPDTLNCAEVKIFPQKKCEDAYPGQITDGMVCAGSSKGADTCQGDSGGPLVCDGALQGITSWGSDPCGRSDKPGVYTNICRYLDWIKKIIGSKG
Briefly: Inhibition of recombinant human C-terminal 10-His-tagged KLK8 (Gln29 to Gly260 residues) expressed in mouse NS0 cells using BOC-VPR-AMC as substrate incubated for 40 mins by FLINT assay.

The target of data set [4] is T2, Kallikrein-5. Kind of data set: Inhibition of human recombinant 6His-Q-FLAG-tagged KLK5 expressed in baculovirus infected Sf9 insect cells using (Tos-Gly-Pro-Arg)2[R110].2TFA as substrate measured at 30 secs interval for 5 mins by FLINT assay. Put shortly: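 Standard KLK5 assay format. Its theoretical tight-binding limit corresponds to pIC50 8.4.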
The next data set deals with Prothrombin (Homo sapiens, UniProt P00734). Kind of data set: Inhibition of human recombinant C-terminal 10-His-tagged thrombin (M1 to E622 residues) expressed in mouse NS0 cells using BOC-VPR-AMC as substrate incubated for 40 mins by FLINT assay.
The species named for data set [5] is Homo sapiens. Briefly: Selectivity ratio of IC50 for human C-terminal 6-His-tagged KLKB1 (G20 to A638 residues) expressed in mouse NS0 cells to IC50 for human recombinant 6His-Q-FLAG-tagged KLK5 expressed in baculovirus infected Sf9 insect cells.
The target in another data set is T4, Neutrophil elastase (Homo sapiens, UniProt P08246).
T4 sequence (P08246 whole entry): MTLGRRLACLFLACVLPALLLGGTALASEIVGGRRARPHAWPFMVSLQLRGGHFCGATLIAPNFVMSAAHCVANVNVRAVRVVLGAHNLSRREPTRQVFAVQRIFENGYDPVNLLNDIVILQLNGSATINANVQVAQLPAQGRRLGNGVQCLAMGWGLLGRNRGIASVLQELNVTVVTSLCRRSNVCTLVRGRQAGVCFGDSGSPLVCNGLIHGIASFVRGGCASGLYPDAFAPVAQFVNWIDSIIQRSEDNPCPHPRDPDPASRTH
Briefly: Inhibition of human neutrophil elastase using MeOSuc-AAPV-AMC as substrate incubated for 40 mins by FLINT assay.

Data set [6] is described as follows: Dissociation constant, borocycle pKa of the compound. The class given is physicochemical.
In a further data set the target is T5, Kallikrein-14 (Homo sapiens, UniProt Q9P0G3).
T5 sequence (Q9P0G3 whole entry): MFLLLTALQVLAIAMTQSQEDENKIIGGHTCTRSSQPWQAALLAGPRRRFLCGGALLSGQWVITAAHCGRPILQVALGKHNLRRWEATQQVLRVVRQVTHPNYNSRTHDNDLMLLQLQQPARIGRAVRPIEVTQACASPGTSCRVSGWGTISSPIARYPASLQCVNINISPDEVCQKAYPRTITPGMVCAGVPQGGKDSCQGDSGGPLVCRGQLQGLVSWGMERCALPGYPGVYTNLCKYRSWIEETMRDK
Kind of data set: Inhibition of recombinant human C-terminal 10-His-tagged KLK14 (Q19 to M248 residues) expressed in mouse NS0 cells using BOC-VPR-AMC as substrate incubated for 40 mins by FLINT assay.

A further data set concerns the target Kallikrein-1 (Homo sapiens, UniProt P06870). Kind of data set: Inhibition of human recombinant N-terminal His-tagged and enterokinase cleavage site-fused KLK1 (19 to 262 residues) expressed in baculovirus infected Sf9 insect cells using R110 labelled GSK3162232A as substrate measured at 30 secs interval for 5 mins by FLINT assay.
Another data set concerns the target Plasma kallikrein (Homo sapiens, UniProt P03952). Briefly: Inhibition of human C-terminal 6-His-tagged KLKB1 (G20-A638 residues) expressed in mouse NS0 cells using PFR-AMC as substrate incubated for 40 mins by FLINT assay.
Data set [7] deals with Urokinase-type plasminogen activator (Homo sapiens, UniProt P00749). Briefly: Inhibition of recombinant human C-terminal 10-His-tagged urokinase (M1 to L431 residues) expressed in mouse NS0 cells using Z-GGR-AMC as substrate incubated for 40 mins by FLINT assay.
In data set [8] the target is T2, Kallikrein-5. Briefly: Inhibition of human recombinant 6His-Q-FLAG-tagged KLK5 expressed in baculovirus infected Sf9 insect cells using rhodamine-labelled tripeptide as substrate measured at 30 secs interval for 5 mins by FLINT assay.
Data set [9] concerns the target Kallikrein-5 (Homo sapiens) (UniProt Q9Y337). Briefly: Covalent reversible inhibition of human recombinant 6His-Q-FLAG-tagged KLK5 expressed in baculovirus infected Sf9 insect cells assessed as dissociation half life. Put shortly:
(§1)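 Jump-dilution experiment used to follow dissociation from KLK5. The apparent off-rate constant (K-off, per min) and dissociation half-life (T1/2) were derived from it.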

Data set [10] has the same target. Kind of data set: Covalent reversible inhibition of human recombinant 6His-Q-FLAG-tagged KLK5 expressed in baculovirus infected Sf9 insect cells assessed as dissociation rate constant. Put shortly:
as §1

The structures appear in SMILES notation. Where a name gives a salt, the structure may show the parent alone.

One may read the IC50 as the concentration needed to halve the response being measured. The term pKa denotes the pH at which an ionisable group is half protonated. A high value points to a group that holds its proton tightly. As to `N=C(N)c1ccc(CC2OB(O)c3ccccc32)cc1OCc1cccnc1` (racemic), the Ratio IC50 in the data set filed under Homo sapiens [1] was > 100; in the data set listed under Homo sapiens [5] it was 10. The IC50 in [2] is 7940 nM; on Coagulation factor X, > 100000 nM; at Kallikrein-5 [3] it was 6.31 nM; at Kallikrein-7, > 100000 nM; at Kallikrein-8 it was 200 nM; at Kallikrein-5 [4] it was 20 nM. Also, the IC50 at Prothrombin is 10000 nM; on Neutrophil elastase, 12600 nM; on Kallikrein-14 it was 2000 nM; on Kallikrein-1 it was 316000 nM; against Plasma kallikrein it was 79.4 nM; in data set [7], 79400 nM. In data set [6], this compound yielded a pKa of 4.8.

As for `N=C(N)c1ccccc1` [BENZAMIDINE HYDROCHLORIDE], on Kallikrein-5 [8], the IC50 was 501000 nM.

Consider `N=C(N)c1ccc([C@@H]2Cc3ccc(C(F)(F)F)cc3B(O)O2)cc1OCc1cccnc1`, for which the IC50 in data set [2] was 2000 nM; at Coagulation factor X, 3980 nM; at Kallikrein-5 [3], < 0.794 nM; at Kallikrein-7 it was > 100000 nM; at Kallikrein-8, 31.6 nM; at Kallikrein-5 [4], 5.01 nM. Moreover, the IC50 at Prothrombin was 20000 nM; at Neutrophil elastase, > 100000 nM; on Kallikrein-14, 398 nM; on Kallikrein-1, 2000 nM; at Plasma kallikrein it was 398 nM; in data set [7], > 100000 nM. For the same compound, the T1/2 in data set [9] came to 5 min. The Kdiss in [10] was found to be 0.00214 s⁻¹.

(Values after ChEMBL document CHEMBL4396973, “Design and development of a series of borocycles as selective, covalent kallikrein 5 inhibitors” (Bioorg Med Chem Lett, 2019).)
